Here are results for 9 molecules from publication PMC8669655 (ACS Infectious Diseases, 2021).

The subject of one series is A. baumannii ATCC17978. Kind of series: Checkerboard assay with rifampicin. In kind it is cell-based, Acinetobacter baumannii. To be noted: listed as pentamidine (1). The procedure, abridged:
(§1)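 Broth microdilution checkerboard in LB: serial dilutions of test compound and rifampicin combined, in triplicate. Inoculum from a single blood-agar colony, grown in LB at 37 °C to OD600 0.5, diluted to 2.0 × 10^6 CFU/mL stock, 50 μL added per 100 μL well. Sealed plates incubated 20 h, 37 °C, 600 rpm shaking. OD600 read after resuspension. FICI from MICs alone and in combination; ≤0.5 taken as synergy.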

Series [1] concerns E. coli EQASmcr-1 (EQAS 2016 412016126). Kind of series: Checkerboard assay with rifampicin. In kind it is cell-based, Escherichia coli. To be noted: E. coli EQASmcr-1 (polymyxin-resistant). The procedure, abridged: as §1
For series [2], the system named is E. coli EQASmcr-2 (EQAS 2016 KP37). Kind of series: Checkerboard assay with rifampicin. In kind it is cell-based, Escherichia coli. To be noted: E. coli EQASmcr-2 (polymyxin-resistant). The procedure, abridged: as §1
Another series relates to E. coli 552060.1. The series can be described thus: Checkerboard assay with rifampicin. In kind it is cell-based, Escherichia coli. To be noted: E. coli 552060.1 (wild-type clinical isolate). The procedure, abridged: as §1
The test system of series [3] is E. coli BW25113. The series can be described thus: MIC assay. In kind it is cell-based. To be noted: Escherichia coli. In a few lines: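 Broth microdilution per CLSI in LB. Test compound serially diluted twofold from a 2× stock. Inoculum from a single blood-agar colony, grown in LB at 37 °C to OD600 0.5, diluted to 2.0 × 10^6 CFU/mL stock, then added 1:1. Plates sealed with breathable seal, incubated 20 h at 37 °C, 600 rpm. MIC read visually after brief centrifugation. Six growth and six sterility controls.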

For a further series, the system named is E. coli ATCC25922. Kind of series: Checkerboard assay with rifampicin. In kind it is cell-based, Escherichia coli. The note with it: E. coli ATCC25922 (wild-type). The procedure, abridged:
as §1

For series [4], the system named is E. coli EQASmcr-3 (EQAS 2017 2013-SQ352). Kind of series: Checkerboard assay with rifampicin. In kind it is cell-based, Escherichia coli. The note with it: E. coli EQASmcr-3 (polymyxin-resistant), listed as pentamidine (1). In a few lines: as §1
For the next series, the system named is P. aeruginosa ATCC27853. Kind of series: Checkerboard assay with rifampicin. The note with it: listed as pentamidine (1). In kind it is cell-based, Pseudomonas aeruginosa. The procedure, abridged:
as §1

The next series relates to K. pneumoniae ATCC13883. The series can be described thus: Checkerboard assay with rifampicin. In kind it is cell-based, Klebsiella pneumoniae. The note with it: listed as pentamidine (1). The procedure, abridged: as §1
In the next series the test system is E. coli W3110. Kind of series: Checkerboard assay with rifampicin. To be noted: E. coli W3110 (wild-type). In kind it is cell-based, Escherichia coli. The procedure, abridged: as §1
The subject of series [5] is E. coli BW25113. Kind of series: OM permeabilization assay using NPN. In kind it is cell-based, Escherichia coli. To be noted: 60 min, relative to 100 μg/mL colistin. The procedure, abridged:
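Log-phase cells (overnight LB culture diluted 50×, grown to OD600 0.5) pelleted and resuspended to OD600 1.0 in 5 mM HEPES with 20 mM glucose. Test compound serially diluted in triplicate. NPN stock (0.5 mM in acetone) diluted 12.5× in buffer and added. Fluorescence read after 60 min, ex 355 nm / em 420 nm. Uptake % = (F − buffer blank)/(colistin 100 μg/mL − blank) × 100. Compound + NPN no-cell controls included.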

The test system of the next series is rat L6 muscle cell line. To be noted: cited from earlier work.

Each structure is given as a SMILES string. ≈ marks a conversion by molar mass, not a printed value. Entries after “also recorded” stand apart in the source; their conditions may differ. A value given as a limit tells only on which side of the number the result lay.

As usually defined, the MIC is the smallest concentration in the dilution series that meets the test's criterion for growth inhibition. Low readings indicate greater potency, high ones weaker potency. For the molecule `N=C(N)c1ccc(OCCCCCOc2ccc(C(=N)N)cc2)cc1` [compound 1, 4,4′-(Pentane-1,5-diylbis(oxy))dibenzimidamide, reference compound], the FICI is recorded as ≤0.125 in the series with A. baumannii ATCC17978; ≤0.250 in [1] (listed as pentamidine (1)); 0.375 in series [2]; 0.375 with E. coli 552060.1; 0.313 in the series with E. coli ATCC25922; ≤0.188 in [4]. Also, the FICI with P. aeruginosa ATCC27853 is recorded as ≤0.500; in the series with K. pneumoniae ATCC13883, ≤0.125; in the series on E. coli W3110 (listed as pentamidine (1)), ≤0.188. Further, the MIC in the series with E. coli BW25113 [3] (BW25113, compound alone) is ≥ 200 µg/mL.
As for `N=C(N)c1ccc(OCCCOc2ccc(C(=N)N)cc2)cc1` [compound 9, 4,4′-(Propane-1,3-diylbis(oxy))dibenzimidamide], in the series on E. coli BW25113 [3] (BW25113, compound alone), the MIC is ≥ 200 µg/mL.
On the same count and under the same terms, the value for `N=C(N)c1ccc(OCCCCCCCOc2ccc(C(=N)N)cc2)cc1` [compound 10, 4,4′-(Heptane-1,7-diylbis(oxy))dibenzimidamide] was 200 µg/mL (≈ 543 µM).
`N=C(N)c1ccc(OCCSCCOc2ccc(C(=N)N)cc2)cc1` [compound 15, 4,4′-((Thiobis(ethane-2,1-diyl))bis(oxy))dibenzimidamide]: the MIC in the series on E. coli BW25113 [3] (BW25113, compound alone) was > 200 µg/mL.
Still for that read-out and setting: to `N=C(N)c1ccc(OCCS(=O)(=O)CCOc2ccc(C(=N)N)cc2)cc1` [compound 16, 4,4′-((Sulfonylbis(ethane-2,1-diyl))bis(oxy))dibenzimidamide] belongs > 200 µg/mL.
As for `N=C(N)c1ccc(OCc2ccccc2COc2ccc(C(=N)N)cc2)cc1` [compound 21, 4,4′-((1,2-Phenylenebis(methylene))bis(oxy))dibenzimidamide], the “NPN uptake (OM disruption), in words” value with E. coli BW25113 [5] is on record as “dose-dependent increase in the fluorescent signal”. Moreover, the MIC against E. coli BW25113 [3] (BW25113, 20 h, compound alone) is > 200 µg/mL.
Regarding `N=C(N)c1ccc(OCc2cccc(COc3ccc(C(=N)N)cc3)c2)cc1` [compound 22, 4,4′-((1,3-Phenylenebis(methylene))bis(oxy))dibenzimidamide], the FICI in series [1] stood at 0.188; in series [2], 0.313; in the series on E. coli 552060.1 it was 0.250; in the series on E. coli ATCC25922, 0.094; with E. coli W3110, 0.313. In addition, in the series on E. coli BW25113 [5], the “NPN uptake (OM disruption), in words” value was “dose-dependent increase in the fluorescent signal; also recorded: stronger effect than PMBN”. In addition, the MIC in the series with E. coli BW25113 [3] (BW25113, 20 h, compound alone) was > 200 µg/mL.
Regarding `N=C(N)c1cccc(OCc2ccc(COc3cccc(C(=N)N)c3)cc2)c1` [compound 23b, 3,3′-[1,4-Phenylenebis(methyleneoxy)]dibenzenecarboximidamide], in the series on E. coli ATCC25922, the FICI worked out at 0.156.
With `N=C(N)c1ccc(OCc2ccc3ccc(COc4ccc(C(=N)N)cc4)cc3c2)cc1` [compound 24, 4,4′-((Naphthalene-2,7-diylbis(methylene))bis(oxy))dibenzimidamide], the “toxicity against a rat L6 muscle cell line” value with rat L6 muscle cell line is on record as “significant toxicity”.
